For 1 molecule, Activity results are on record in ChEMBL document CHEMBL3612001, “Design and discovery of 2-(4-(1H-tetrazol-5-yl)-1H-pyrazol-1-yl)-4-(4-phenyl)thiazole derivatives as cardiotonic agents via inhibition of PDE3” (Bioorg Med Chem, 2015).

The subject of series [1] is Mus musculus. The experiment in a line: Toxicity in Swiss albino mouse assessed as changes in ALP level at 100 mg/kg, po dosed once orally for 28 days (reference value: 132.4 +/- 6.26 U/L). In kind it is organism-based. As to conditions: in vivo, 672 h.
Series [2] deals with Mus musculus. Description: Toxicity in Swiss albino mouse assessed as changes in cholesterol level at 100 mg/kg, po dosed once orally for 28 days (reference value: 138.43 +/- 1.52 mg/dL). In kind it is organism-based. To be noted: in vivo, 672 h.
Series [3] has as its system Mus musculus. Description: Toxicity in Swiss albino mouse assessed as changes in creatinine level at 1 mg/kg, po dosed once orally for 28 days (reference value: 0.04 +/- 0.37 mg/dL). In kind it is organism-based. As to conditions: in vivo, 672 h.
The test system of series [4] is Mus musculus. Description: Toxicity in Swiss albino mouse assessed as changes in total protein level at 10 mg/kg, po dosed once orally for 28 days (reference value: 3.45 +/- 0.45 […]). In kind it is organism-based. As to conditions: in vivo, 672 h.
The test system of series [5] is Mus musculus. Description: Toxicity in Swiss albino mouse assessed as changes in mortality at 100 mg/kg, po dosed once orally for 28 days. In kind it is organism-based. As to conditions: in vivo, 672 h. A digest of the protocol:
(§1)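 Sub-acute oral study in Swiss albino mice, 20–25 g, 3 male + 3 female per group, 7-day acclimatisation, 22 ± 5 °C, 12 h light/dark cycle, standard feed and water ad libitum. Compound dissolved in DMSO, suspended in 0.7% CMC, given orally once daily for 28 days at 0.1, 1, 10 or 100 mg/kg, against vehicle controls. Animals observed throughout; gross pathology with absolute and relative organ weights at end; n = 6.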

Series [6] has as its system Mus musculus. Description: Toxicity in Swiss albino mouse assessed as changes in haemoglobin level at 10 mg/kg, po dosed once orally for 28 days (reference value: 13.87 +/- 0.46 g/dL). In kind it is organism-based. As to conditions: in vivo, 672 h.
The subject of series [7] is Mus musculus. Description: Toxicity in Swiss albino mouse assessed as changes in SGPT level at 0.1 mg/kg, po dosed once orally for 28 days (reference value: 41.46 +/- 17.25 U/L). In kind it is organism-based. To be noted: in vivo, 672 h.
Series [8] relates to Cardiac atrium. The experiment in a line: Toxic cardiotonic activity in reserpine-pretreated and spontaneously beating rat atria assessed as chronotropic activity by measuring contractile frequency rate at 100 uM (reference value: 100%). In kind it is toxicity. The method, boiled down: (§2)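 Male Wistar rats (250–350 g) given reserpine 5 mg/kg ip 24 h before euthanasia under thiopental 80 mg/kg ip. Whole atria mounted in Krebs–Henseleit (95% O2/5% CO2, 35–37 °C, pH 7.35–7.45) at ~0.5 g resting tension, equilibrated 40–50 min. Used only if unresponsive to tyramine 1.5 μM. Compound added cumulatively (1–100 μM). Isometric force and rate recorded, six atria per compound.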

Series [9] relates to Mus musculus. The experiment in a line: Toxicity in Swiss albino mouse assessed as changes in SGPT level at 100 mg/kg, po dosed once orally for 28 days (reference value: 41.46 +/- 17.25 U/L). In kind it is organism-based. To be noted: in vivo, 672 h.
For series [10], the system named is Mus musculus. Description: Toxicity in Swiss albino mouse assessed as changes in creatinine level at 10 mg/kg, po dosed once orally for 28 days (reference value: 0.04 +/- 0.37 mg/dL). To be noted: in vivo, 672 h. In kind it is organism-based.
For series [11], the system named is Mus musculus. Description: Toxicity in Swiss albino mouse assessed as changes in body weight at 1 mg/kg, po dosed once orally for 28 days (reference value: 31.2 +/- 1.6g). In kind it is organism-based. To be noted: in vivo, 672 h.
For series [12], the system named is Mus musculus. Description: Toxicity in Swiss albino mouse assessed as changes in haemoglobin level at 0.1 mg/kg, po dosed once orally for 28 days (reference value: 13.87 +/- 0.46 g/dL). In kind it is organism-based. To be noted: in vivo, 672 h.
The test system of series [13] is Mus musculus. Description: Toxicity in Swiss albino mouse assessed as changes in haemoglobin level at 1 mg/kg, po dosed once orally for 28 days (reference value: 13.87 +/- 0.46 g/dL). In kind it is organism-based. To be noted: in vivo, 672 h.
Series [14] relates to Cardiac atrium. The experiment in a line: Cardiotonic activity in reserpine-pretreated and spontaneously beating rat atria assessed as inotropic activity by measuring contractile force at 10 uM (reference value: 100%). In kind it is functional. The method, boiled down:
as §2

In series [15] the test system is Mus musculus. Description: Toxicity in Swiss albino mouse assessed as changes in ALP level at 10 mg/kg, po dosed once orally for 28 days (reference value: 132.4 +/- 6.26 U/L). In kind it is organism-based. To be noted: in vivo, 672 h.
Series [16] relates to Mus musculus. Description: Toxicity in Swiss albino mouse assessed as changes in SGOT level at 0.1 mg/kg, po dosed once orally for 28 days (reference value: 112.7 +/- 10.6 U/L). In kind it is organism-based. As to conditions: in vivo, 672 h.
For series [17], the system named is Mus musculus. Description: Toxicity in Swiss albino mouse assessed as changes in body weight at 100 mg/kg, po dosed once orally for 28 days (reference value: 31.2 +/- 1.6g). In kind it is organism-based. As to conditions: in vivo, 672 h.
Series [18] deals with Mus musculus. Description: Toxicity in Swiss albino mouse assessed as changes in total protein level at 100 mg/kg, po dosed once orally for 28 days (reference value: 3.45 +/- 0.45 […]). In kind it is organism-based. To be noted: in vivo, 672 h.
Series [19] deals with Mus musculus. The experiment in a line: Toxicity in Swiss albino mouse assessed as changes in haemoglobin level at 100 mg/kg, po dosed once orally for 28 days (reference value: 13.87 +/- 0.46 g/dL). To be noted: in vivo, 672 h. In kind it is organism-based.
Series [20] has as its system Mus musculus. Description: Toxicity in Swiss albino mouse assessed as changes in morbidity at 100 mg/kg, po dosed once orally for 28 days. To be noted: in vivo, 672 h. In kind it is organism-based. The method, boiled down: as §1
The test system of series [21] is Cardiac atrium. Description: Toxic cardiotonic activity in reserpine-pretreated and spontaneously beating rat atria assessed as chronotropic activity by measuring contractile frequency rate at 10 uM (reference value: 100%). In kind it is toxicity. A digest of the protocol: as §2
Series [22] has as its system Mus musculus. The experiment in a line: Toxicity in Swiss albino mouse assessed as changes in creatinine level at 100 mg/kg, po dosed once orally for 28 days (reference value: 0.04 +/- 0.37 mg/dL). In kind it is organism-based. To be noted: in vivo, 672 h.

For the molecule `Fc1ccc(-c2csc(-n3cc(-c4nnn[nH]4)cn3)n2)cc1`, the Activity in the series on Mus musculus [1] was 134.02 U/L; in the series on Mus musculus [2], 134.3 mg/dL; in the series with Mus musculus [3], 0.04 mg/dL; in the series with Mus musculus [4] it was 4.12 g/dL; with Mus musculus [5], “Non-toxic”; in the series on Mus musculus [6], 15.72 g/dL. The Activity in the series on Mus musculus [7] is 40.12 U/L; in the series on Cardiac atrium [8], 123%; with Mus musculus [9], 42.1 U/L; in the series with Mus musculus [10], 0.04 mg/dL; in the series with Mus musculus [11] it was 28.04 g; with Mus musculus [12], 14.5 g/dL. Moreover, the Activity was found to be 15.34 g/dL in the series on Mus musculus [13]; 129% in the series on Cardiac atrium [14]; 133.3 U/L in the series on Mus musculus [15]; 107.8 U/L in the series with Mus musculus [16]; 33 g with Mus musculus [17]; 4.54 g/dL in the series on Mus musculus [18]. Moreover, the Activity in the series on Mus musculus [19] is 15.24 g/dL; in the series on Mus musculus [20], “Non-toxic”; in the series with Cardiac atrium [21], 114%; in the series on Mus musculus [22] it was 0.05 mg/dL.
